Screens from PubChem.
This is a sample that favours compounds with a hit; in the whole collection about 2.8% have one here.
SIRT5 inh – sirtuin-5 (human) deacylase inhibition. hit rate 1.1% among 330,000. Q9NXA8. inhibition, % at 15 µM. Purified SirT5, succinyl-peptide AMC, trypsin-coupled fluorescence; in the data active means inhibition above about 15%
DENV2 CPE rescue – protects cells from dengue virus 2 cytopathic effect. DENV2-infected cells, cytopathic effect rescue, plate reader. CPE inhibition, % at 9.99 µM. hit rate 1.7% among 350,000. AID 651640; in the data active means CPE inhibition above about 20%, passing the limit was not always enough; tested in BHK-21 cells;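 further: 0% = median of neutral control wells and 100% = median of positive control wells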
E-selectin induc – E-selectin induction on HUVECs; P16581; HUVEC E-selectin immunofluorescence imaging; normalized: neutral wells 0, TNF-alpha wells 100; activation, % at 7.58 µM; hit rate 0.37% among 260,000;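 active means mean E-selectin-positive cell signal at least 10% of the positive control, reached in at least 60% of replicates, without over 20% cell loss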
Target sequence (P16581 whole entry, looked up): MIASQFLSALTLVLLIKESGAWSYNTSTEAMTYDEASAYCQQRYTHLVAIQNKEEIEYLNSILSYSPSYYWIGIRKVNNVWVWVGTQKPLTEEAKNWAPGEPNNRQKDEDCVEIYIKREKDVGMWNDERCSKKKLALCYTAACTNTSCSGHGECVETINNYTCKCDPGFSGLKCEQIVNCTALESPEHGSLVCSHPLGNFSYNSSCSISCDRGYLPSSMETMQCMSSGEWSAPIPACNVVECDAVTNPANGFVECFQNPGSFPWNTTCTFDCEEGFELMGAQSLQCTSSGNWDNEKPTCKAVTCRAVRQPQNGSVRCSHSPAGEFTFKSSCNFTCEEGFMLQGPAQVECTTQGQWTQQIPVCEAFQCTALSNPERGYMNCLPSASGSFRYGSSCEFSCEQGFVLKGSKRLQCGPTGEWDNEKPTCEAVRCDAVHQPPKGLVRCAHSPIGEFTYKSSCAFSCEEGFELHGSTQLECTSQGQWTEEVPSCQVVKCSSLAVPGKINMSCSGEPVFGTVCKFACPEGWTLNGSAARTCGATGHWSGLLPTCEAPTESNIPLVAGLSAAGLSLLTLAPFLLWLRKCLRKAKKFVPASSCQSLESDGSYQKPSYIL
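Material: HUVEC primary endothelial cells; Amount: 3,000 cells per well; Dosing: single concentration; Medium: EGM-2 growth medium on 0.1% gelatin-coated wells; Read-out basis: percent E-selectin-positive cells; Signal: immunofluorescence imaging; Control set: TNF-alpha, DMSO.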
* hit, by the source's call.

For COc1ccc2c(CC(=O)NNC(=O)c3cccs3)coc2c1 the results were SIRT5 inh -0.7, DENV2 CPE rescue -0.2 and E-selectin induc -0.2.
Screening C[C@@H]1CCCCO[C@@H](CN(C)C(=O)c2ccccc2)[C@@H](C)CN([C@@H](C)CO)C(=O)c2cc(NC(=O)Nc3ccc4c(c3)OCO4)ccc2O1 returned E-selectin induc -0.1.
O=C(C[C@@H]1CC[C@@H](NC(=O)Cc2ccccn2)[C@@H](CO)O1)NCCCN1CCOCC1 was read as SIRT5 inh 15.0*, DENV2 CPE rescue -0.6 and E-selectin induc 0.0.
C[C@H]1CN([C@@H](C)CO)C(=O)Cc2cc(NC(=O)C3CCCCC3)ccc2O[C@@H]1CN(C)Cc1ccc(-c2ccccc2)cc1 was read as SIRT5 inh -4.4, DENV2 CPE rescue inconclusive and E-selectin induc -0.6.
COc1ccc(CN2C(=O)CCC2(C)c2nnnn2-c2c(C)cccc2C)cc1 (stereo unspecified) was read as DENV2 CPE rescue 13.0 and E-selectin induc -0.2.
For CCOC(=O)C1(C)CCCN(C(=O)c2cccc(C#N)c2)C1 (stereo unspecified) the results were SIRT5 inh 15.5*, DENV2 CPE rescue -12.3 and E-selectin induc 0.0.
CC(Oc1ccccc1Cl)C(=O)N1CCCN(C)CC1 (stereo unspecified) was read as SIRT5 inh -3.8, DENV2 CPE rescue 0.2 and E-selectin induc 0.6.
Screening CO[C@@H]1CN(C)C(=O)c2ccc(NC(C)=O)cc2OC[C@H](C)N(C(=O)C2CC2)C[C@@H]1C returned SIRT5 inh -5.1, DENV2 CPE rescue 6.1 and E-selectin induc -0.1.
`O=C(C1CC1)N1C[C@H]2[C@@H](c3ccccc31)[C@H](CO)N2S(=O)(=O)c1ccccc1` gave E-selectin induc 0.2.
Screening Cc1cccc(S(=O)(=O)N2CCCCN3[C@@H](CO)[C@H](c4ccc(C#CC5CC5)cc4)[C@@H]3C2)c1 returned SIRT5 inh 8.7, DENV2 CPE rescue 8.8 and E-selectin induc -0.3.
`O=C(C1CCCCC1)N1C[C@H]2[C@@H](c3ccccc31)[C@H](CO)N2C(=O)Cc1ccccn1` gave SIRT5 inh 15.7*, DENV2 CPE rescue 5.4 and E-selectin induc -0.2.
For O=C(c1cccc(F)c1)N1CC2(C1)[C@H](c1ccccc1)[C@@H](CO)N2C(=O)C1CCC1 the results were SIRT5 inh 0.1, DENV2 CPE rescue 6.1 and E-selectin induc -0.1.
Screening O=C(NCCc1cnccn1)C1CCC(=O)N(Cc2ccc(Cl)cc2)C1 (stereo unspecified) returned SIRT5 inh 5.7 and DENV2 CPE rescue -0.7.
`O=C(C[C@@H]1CC[C@H](NC(=O)C2CCOCC2)[C@H](CO)O1)Nc1ccccc1` gave SIRT5 inh -1.6, DENV2 CPE rescue 16.5 and E-selectin induc 0.2.
For Cc1nnc(NC(=O)CCn2c(=O)oc3ccc(Cl)cc32)s1 the results were SIRT5 inh -2.1, DENV2 CPE rescue 23.5* and E-selectin induc 0.0.
Screening Cc1c(C)n(C)c2ccc(C(=O)NCCN3CCOCC3)cc12 returned SIRT5 inh 33.7*, DENV2 CPE rescue 8.0 and E-selectin induc -0.2.
Screening C[C@@H]1CN([C@@H](C)CO)C(=O)c2cc(NC(=O)NC3CCCCC3)ccc2O[C@@H](C)CCCCO[C@H]1CN(C)Cc1ccc(C(F)(F)F)cc1 returned SIRT5 inh -1.3, DENV2 CPE rescue -7.7 and E-selectin induc 0.0.
For CC(=O)c1cccc(CN2CCN(CCc3ccccc3)C(CCO)C2)c1 (stereo unspecified) the results were SIRT5 inh -0.9 and DENV2 CPE rescue 1.2.
`COc1ccc2c(c1)/C(=C/c1cc(OC)c(OC)c(OC)c1)C(=O)N2` gave SIRT5 inh -1.4, DENV2 CPE rescue 29.5* and E-selectin induc 0.1.
For COc1cccc(N2CC(C(=O)Nc3ccc(C(=O)OC(C)C)cc3)CC2=O)c1 (stereo unspecified) the results were SIRT5 inh -4.4.
For O=C(C[C@H]1C[C@@H]2c3cc(NC(=O)c4ccc5c(c4)OCO5)ccc3O[C@@H]2[C@H](CO)O1)NCCN1CCCCC1 the results were SIRT5 inh 4.5, DENV2 CPE rescue inconclusive and E-selectin induc -0.1.
Screening C#CCN([C@H](/C=C/C1CC1)[C@@H](O)Cc1ccccc1)[C@@H]1C(=O)N2[C@@H]1SC(C)(C)[C@@H]2C(=O)OC returned SIRT5 inh -4.4 and DENV2 CPE rescue 17.2.
For CC(C)c1ccc(NC(=O)[C@H](NC(=O)[C@@H]2Cc3ccccc3CN2)c2ccccc2)cc1 the results were SIRT5 inh -3.0 and DENV2 CPE rescue 56.7*.
For O=C(c1cccnc1)N1CCCCN2[C@H](C1)[C@H](c1ccc(C#Cc3cccnc3)cc1)[C@@H]2CO the results were SIRT5 inh -0.6, DENV2 CPE rescue 9.9 and E-selectin induc -0.1.
Screening C[C@@H]1CN([C@@H](C)CO)C(=O)c2cc(NC(=O)Nc3ccc(C(F)(F)F)cc3)ccc2O[C@@H](C)CCCCO[C@@H]1CN(C)Cc1ccccc1 returned SIRT5 inh 3.2, DENV2 CPE rescue 127.3* and E-selectin induc 0.2.
For O=C1CN(S(=O)(=O)Cc2ccccc2)C[C@@H]2[C@@H](c3ccc(C#Cc4ccc(F)cc4)cc3)[C@@H](CO)N12 the results were SIRT5 inh 2.8, DENV2 CPE rescue 0.4 and E-selectin induc -0.7.
O=C(C[C@@H]1CC[C@H]2[C@@H](COC[C@H](O)CN2Cc2ccccc2F)O1)NC1CCC1 was read as E-selectin induc 0.1.
For C[C@@H]1CN([C@H](C)CO)C(=O)c2cccc(NS(C)(=O)=O)c2O[C@@H]1CN(C)Cc1ccncc1 the results were SIRT5 inh -4.8, DENV2 CPE rescue 3.5 and E-selectin induc 262.0*.
Cc1ccc(Cl)cc1NC(=O)c1ccc(NC(=O)CCC(=O)O)cc1 was read as SIRT5 inh 1.4 and E-selectin induc -2.4.
For OCC[C@@H]1C[C@@H](O)[C@H](O)[C@@]2(CCCO2)O1 the results were SIRT5 inh -0.4 and DENV2 CPE rescue 9.7.
Screening COCc1cccc(-c2csc(C(O)c3ccc(F)c(F)c3)n2)c1 (stereo unspecified) returned SIRT5 inh -6.4, DENV2 CPE rescue -3.7 and E-selectin induc -0.1.
`COC(=O)C1=C(C)N(Cc2ccccc2C(F)(F)F)C(=NCc2ccc(OC)cc2)NC1c1ccccc1` (stereo unspecified) gave SIRT5 inh -0.7, DENV2 CPE rescue 41.8* and E-selectin induc 0.0.
For Cc1ccc(S(=O)(=O)Nc2ccc3c(c2)C(=O)N([C@H](C)CO)C[C@@H](C)[C@@H](CN(C)C(=O)c2ccncc2)OCCCC[C@H](C)O3)cc1 the results were DENV2 CPE rescue -5.3.
`O=C(NC1CC1)c1ccc(NS(=O)(=O)c2ccccc2)cc1` gave SIRT5 inh -0.6, DENV2 CPE rescue 8.7 and E-selectin induc -0.2.
`C[C@H](CO)N1C[C@H](C)[C@H](CN(C)Cc2ccc(C(F)(F)F)cc2)OCCCC[C@H](C)Oc2ccc(NS(=O)(=O)c3ccc(F)cc3)cc2C1=O` gave SIRT5 inh 17.4*, DENV2 CPE rescue -5.9 and E-selectin induc -0.1.
